Each structure is given as a SMILES string.

This note sets out measurements from ChEMBL document CHEMBL1127024, “Synthetic and computer-assisted analysis of the structural requirements for selective, high-affinity ligand binding to diazepam-insensitive benzodiazepine receptors” (J Med Chem, 1993).

Type in all cases: protein-complex assay
Test [1] concerns the target GABA-A receptor; anion channel. As to the kind of experiment: Binding affinity for Diazepam insensitive (DI) isoform of the benzodiazepine (Bz) binding site on GABAA receptors. Summed up: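 Adult male Sprague-Dawley rat cerebellar membranes (~100 µg; homogenised in 50 mM Tris-citrate pH 7.8, washed by repeated 20000g spins at 4 °C). Incubated 60 min at 0-4 °C, GF/B filtration, scintillation counting. Duplicate assays; Ki.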

In test [2] the target is GABA-A receptor; anion channel. The test can be described thus: Binding affinity for Diazepam sensitive (DS) isoform of the benzodiazepine (Bz) binding site on GABAA receptors.
Test [3] deals with GABA-A receptor; anion channel (Rattus norvegicus) (UniProt O09028+P15431+P18506+P18508+P19969+P20236+P23574+P23576+P28471+P28473+P30191+P62813+P63079+P63138+Q91ZM7+Q9ES14). The test can be described thus: Ratio of binding affinity against DI Bz receptor to that of DS Bz receptor.

`O=C(OCC1CC1)c1ncn2c1C1CCCN1C(=O)c1cc(Cl)ccc1-2` (centres undefined): the Ki in test [1] was 81 nM; in test [2], 378 nM. In addition, the Ratio in test [3] was determined as 0.22.

For the compound `C=CCN1Cc2c(C(=O)OCC)ncn2-c2ccccc2C1=O`, the Ki turned out to be 1130 nM in test [1] and 39.2 nM in test [2]. Besides, in test [3], the Ratio was 29.

`COC(=O)c1ncn2c1CN(C)C(=O)c1sccc1-2`: in test [3], the Ratio came to 58.

As to `CCOC(=O)c1ncn2c1CN(C)C(=O)c1ccccc1-2`, the Ratio in test [3] was 165.

`CC(C)(C)OC(=O)c1ncn2c1C1CCN1C(=O)c1c(Cl)cccc1-2` (centres undefined): the Ki in test [2] came out at 1.1 nM. Besides, the Ratio in test [3] came to 14.

In the case of `CCC(CC)OC(=O)c1ncn2c1CN(C)C(=O)c1cc(Cl)ccc1-2`, the Ratio in test [3] came out at 4.6.

As to `CN1Cc2c(C(=O)OC(C)(C)C)ncn2-c2ccsc2C1=O`, the Ratio in test [3] stood at 13.

Consider `COc1cccc2c1C(=O)N1CCCC1c1c(C(=O)OC(C)(C)C)ncn1-2` (centres undefined), for which the inhibitory constant (Ki) in test [1] came out at 259 nM; in test [2], 5.1 nM. Besides, the Ratio in test [3] turned out to be 51.

Regarding `O=C(OC1CCCCC1)c1ncn2c1C1CCCN1C(=O)c1cc(Cl)ccc1-2` (centres undefined), the Ki in test [1] is 165 nM; in test [2] it was 391 nM. Further, the Ratio in test [3] is 0.42.

As for `CCCOC(=O)c1ncn2c1CN(C)C(=O)c1cc(Cl)ccc1-2`, the Ratio in test [3] was found to be 1.3.

In the case of `CN1Cc2c(C(=O)OCC(C)(C)C)ncn2-c2ccc(Cl)cc2C1=O`, the Ratio in test [3] came to 0.67.

`CCOC(=O)c1ncn2c1C1CCN1C(=O)c1c(Cl)cccc1-2` (centres undefined): the Ki is 34 nM in test [1] and 0.2 nM in test [2]. The Ratio in test [3] was determined as 170.

`CCOC(=O)c1ncn2c1C1CCCN1C(=O)c1c(Cl)cccc1-2` (centres undefined): the Ki amounted to 68.8 nM in test [1] and 0.2 nM in test [2]. The Ratio in test [3] stood at 344.

For the compound `CC(C)OC(=O)c1ncn2c1CN(C)C(=O)c1cc(Cl)ccc1-2`, in test [3], the Ratio was found to be 0.8.

Take `CN1Cc2c(C(=O)OC(C)(C)C)ncn2-c2ccccc2C1=O`: the Ratio in test [3] was 19.2.

As for `Cc1noc(-c2ncn3c2CN(Cc2ccccc2)C(=O)c2c(Cl)cccc2-3)n1`, in test [2], the Ki is 7.5 nM. In test [3], the Ratio came out at 101.

As for `Cc1nnc(-c2ncn3c2CN(Cc2ccccc2)C(=O)c2ccccc2-3)o1`, the Ki was > 10000 nM in test [1] and 1210 nM in test [2].

Turning to `CCOC(=O)c1ncn2c1CN(C)C(=O)c1c(Cl)cccc1-2` [SARMAZENIL], the values for the Ki in test [1] and in test [2] were 20 nM and 0.2 nM, respectively. Also, the Ratio in test [3] stood at 100.

In the case of `Cc1noc(-c2ncn3c2CN(Cc2ccccc2)C(=O)c2ccccc2-3)n1`, the Ki in test [1] was > 10000 nM; in test [2], 907 nM.

Regarding `CCOC(=O)c1ncn2c1[C@@H]1CCCN1C(=O)c1ccccc1-2`, the Ratio in test [3] is 50.

As to `CCOC(=O)c1ncn2c1[C@H]1CCCN1C(=O)c1ccccc1-2`, the values for the Ki in test [1] and in test [2] were > 1000 nM and > 100 nM, respectively.

With `CC(C)(C)OC(=O)c1ncn2c1C1CCCN1C(=O)c1c-2ccc(F)c1Cl` (centres undefined), the Ki in test [1] came out at 23.6 nM; in test [2], 1 nM. The Ratio in test [3] was found to be 24.

With `COC(=O)c1ncn2c1CN(C)C(=O)c1cc(F)ccc1-2` [FLUMAZENIL METHYLESTER], the values for the inhibition constant Ki in test [1] and in test [2] were 239 nM and 3.1 nM, respectively. Moreover, the Ratio in test [3] amounted to 77.

`O=C(OCC1CC1)c1ncn2c1C1CCN1C(=O)c1c(Cl)cccc1-2` (centres undefined): the Ki came to 55 nM in test [1] and 0.1 nM in test [2]. Further, the Ratio in test [3] was determined as 554.

With `CCOC(=O)c1ncn2c1CN(C)C(=O)c1cccc(Cl)c1-2`, the Ki in test [1] is > 10000 nM; in test [2] it was > 1000 nM.

`CC(C)(C)OC(=O)c1ncn2c1C1CCCN1C(=O)c1c(Br)cccc1-2` (centres undefined): the inhibition constant (Ki) amounted to 10 nM in test [1] and 0.5 nM in test [2]. The Ratio in test [3] was determined as 20.

`COC(=O)c1ncn2c1CN(C)C(=O)c1ccccc1-2` gave an inhibitory constant (Ki) in test [1] of 1410 nM. Further, the Ratio in test [3] was found to be 224.

For `Cc1noc(-c2ncn3c2CN(Cc2ccccc2)C(=O)c2cc(Cl)ccc2-3)n1`, the figures for the Ki in test [1] and in test [2] were 115 nM and 88.4 nM, respectively. Besides, the Ratio in test [3] came to 1.3.

`CCc1cccc2c1C(=O)N1CCCC1c1c(C(=O)OC(C)(C)C)ncn1-2` (centres undefined): the figures for the Ki in test [1] and in test [2] were 164 nM and 1 nM, respectively. The Ratio in test [3] came out at 164.

Consider `CN1Cc2c(C(=O)OCC3CC3)ncn2-c2ccc(Cl)cc2C1=O`, for which, in test [3], the Ratio amounted to 4.1.

On to `CCOC(=O)c1ncn2c1CN(Cc1ccccc1)C(=O)c1cc(Cl)ccc1-2`, for which the Ki in test [1] turned out to be 10.9 nM; in test [2] it was 13.7 nM. Besides, the Ratio in test [3] came out at 0.8.

Consider `CCCOC(=O)c1ncn2c1CN=C(c1ccccc1Cl)c1cc(Cl)ccc1-2`, for which the figures for the Ki in test [1] and in test [2] were 1020 nM and 1.9 nM, respectively. In addition, in test [3], the Ratio was found to be 539.

`CN1Cc2c(C(=O)OC(C)(C)C)ncn2-c2ccc(Cl)cc2C1=O`: the Ratio in test [3] was 0.4.

Consider `CCOC(=O)c1ncn2c1CN(Cc1ccccc1)C(=O)c1c(Cl)cccc1-2`, for which the Ki amounted to 20.2 nM in test [1] and 0.4 nM in test [2]. The Ratio in test [3] came out at 51.

As to `CCOC(=O)c1ncn2c1CN(C)C(=O)c1ccc(Cl)cc1-2`, the values for the Ki in test [1] and in test [2] were > 10000 nM and > 1000 nM, respectively.

Regarding `Cc1nnc2n1-c1ccc(Cl)cc1C(c1ccccc1Cl)=NC2` [TRIAZOLAM], the values for the Ki in test [1] and in test [2] were 2090 nM and 0.8 nM, respectively. Further, the Ratio in test [3] came to 2610.

Regarding `CC(C)(C)OC(=O)c1ncn2c1C1CCCN1C(=O)c1cc(Cl)ccc1-2` (centres undefined), the Ki in test [1] is 26.8 nM; in test [2] it was 65.2 nM. For the same compound, the Ratio in test [3] was determined as 0.4.

`CCCOC(=O)c1nc(C)n2c1CN=C(c1ccccc1Cl)c1cc(Cl)ccc1-2`: the Ki in test [2] was found to be 2.2 nM. In other words, the single-digit nanomolar range.

Take `CCOC(=O)c1ncn2c1CN(Cc1ccccc1)C(=O)c1ccccc1-2`: the Ki in test [1] was determined as 112 nM; in test [2], 1.5 nM. Moreover, the Ratio in test [3] amounted to 75.

As to `CCOC(=O)c1ncn2c1C1CCCN1C(=O)c1cc(Cl)ccc1-2` (centres undefined), the Ratio in test [3] is 0.7.

As for `CCCOC(=O)c1ncn2c1CN(C)C(=O)c1sccc1-2`, the Ratio in test [3] turned out to be 27.

Take `CN1Cc2c(C(=O)OCCC(C)(C)C)ncn2-c2ccc(Cl)cc2C1=O`: the Ki in test [1] was > 1000 nM.

As for `CC(C)(C)OC(=O)c1ncn2c1C1CCN1C(=O)c1cc(F)ccc1-2` (centres undefined), the values for the Ki in test [1] and in test [2] were 16.9 nM and 1.8 nM, respectively. Moreover, the Ratio in test [3] worked out at 9.

As for `CCOC(=O)c1ncn2c1CN(C)C(=O)c1c(F)cccc1-2`, the figures for the Ki in test [1] and in test [2] were 102 nM and 0.8 nM, respectively. Also, in test [3], the Ratio amounted to 128.

In general, Ki refers to a dissociation constant, usually derived from enzyme kinetics or from competition with a known ligand.
